# Results from ChEMBL document CHEMBL1909581, “Growth inhibition of human lung cancer cells via down-regulation of epidermal growth factor receptor signaling by yuanhuadine, a daphnane diterpene from Daphne genkwa” (J Nat Prod, 2011).
# pIC50: −log10 of the molar value. Active and inactive are the calls of the source. No cut-off for these calls is given here.
# Columns and labels:
# [1] = tested on: NCI-H1993; test: Antiproliferative activity against human NCI-H1993 cells after 3 days by SRB assay; type: functional, cell-based; conditions: NCI-H1993, 72 h
# [2] = tested on: SW480; test: Antiproliferative activity against human SW480 cells after 3 days by SRB assay; type: functional, cell-based; conditions: SW480, 72 h
# Procedure, shortened: (§1)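 Cells seeded at 5 × 10^4 cells/mL and exposed to a range of concentrations for 3 days. Fixed with 10% TCA, then SRB stain read. Growth expressed as % of solvent-treated control. IC50 obtained by nonlinear regression of percent survival versus concentration.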
# [3] = tested on: PC-3; test: Antiproliferative activity against human PC3 cells after 3 days by SRB assay; type: functional, cell-based; conditions: PC-3, 72 h; procedure, shortened: as §1
# [4] = tested on: MRC5; test: Antiproliferative activity against human MRC5 cells after 3 days by SRB assay; type: cell-based; conditions: mrc5, 72 h; procedure, shortened: as §1
# [5] = tested on: A549; test: Cell cycle arrest in human A549 cells assessed as accumulation at S phase at 20 nM after 24 hrs by propidium iodide staining-based flow cytometric analysis (reference value: 31.6 %); type: functional
# [6] = tested on: A549; test: Cell cycle arrest in human A549 cells assessed as accumulation at G2/M phase at 20 nM after 24 hrs by propidium iodide staining-based flow cytometric analysis (reference value: 18.9 %); type: functional
# [7] = tested on: A549; test: Cell cycle arrest in human A549 cells assessed as accumulation at G0/G1 phase at 100 nM after 24 hrs by propidium iodide staining-based flow cytometric analysis (reference value: 49.6 %); type: functional
# [8] = tested on: A549; test: Cell cycle arrest in human A549 cells assessed as accumulation at S phase at 100 nM after 24 hrs by propidium iodide staining-based flow cytometric analysis (reference value: 31.6 %); type: functional
# [9] = tested on: A549; test: Cell cycle arrest in human A549 cells assessed as accumulation at G2/M phase at 100 nM after 24 hrs by propidium iodide staining-based flow cytometric analysis (reference value: 18.9 %); type: functional
# [10] = tested on: A549; test: Cell cycle arrest in human A549 cells assessed as accumulation at G0/G1 phase at 20 nM after 48 hrs by propidium iodide staining-based flow cytometric analysis (reference value: 49.6 %); type: functional
# [11] = tested on: A549; test: Cell cycle arrest in human A549 cells assessed as accumulation at G2/M phase at 20 nM after 48 hrs by propidium iodide staining-based flow cytometric analysis (reference value: 18.9 %); type: functional
# [12] = tested on: A549; test: Cell cycle arrest in human A549 cells assessed as accumulation at S phase at 100 nM after 48 hrs by propidium iodide staining-based flow cytometric analysis (reference value: 31.6 %); type: functional
# [13] = tested on: A549; test: Cell cycle arrest in human A549 cells assessed as accumulation at G2/M phase at 100 nM after 48 hrs by propidium iodide staining-based flow cytometric analysis (reference value: 18.9 %); type: functional
# [14] = tested on: A549; test: Downregulation of cyclin E expression in human A549 cells at G1 phase at 5 to 100 nM after 24 to 48 hrs by Western blot analysis; type: functional, cell-based
# Procedure, shortened: (§2)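 A549 cells treated with a range of concentrations for 24 or 48 h. Lysates run on 6–15% SDS-PAGE and blotted to PVDF, blocked in 5% milk/PBST. Primary antibodies overnight at 4 °C, secondary 2 h at room temperature, ECL detection. Representative of three independent experiments.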
# [15] = tested on: A549; test: Upregulation of p21 expression in human A549 cells at G1 phase at 5 to 100 nM after 24 to 48 hrs by Western blot analysis; type: functional, cell-based
# Procedure, shortened: (§3)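 A549 cells (RPMI 1640, 10% FBS, 37 °C, 5% CO2) exposed to the compound at various concentrations for 24 or 48 h. Lysates run on 6–15% SDS-PAGE, transferred to PVDF, probed with primary antibodies overnight at 4 °C, and detected by ECL. Blots shown are representative of three independent experiments.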
# [16] = tested on: A549; test: Downregulation of CDC2 expression in human A549 cells at G2/M phase at 5 to 100 nM after 24 to 48 hrs by Western blot analysis; type: functional, cell-based; procedure, shortened: as §2
# [17] = target: Glycogen synthase kinase-3 beta (Homo sapiens) (UniProt P49841); test: Inhibition of GSK3-beta in human A549 cells after 24 hrs by Western blot analysis; type: cell-based; procedure, shortened: as §3
# [18] = target: Epidermal growth factor receptor (Homo sapiens) (UniProt P00533); test: Inhibition of EGFR-mediated Akt phosphorylation in EGF-stimulated human A549 cells pretreated at 20 nM by Western blot analysis; type: cell-based
# Procedure, shortened: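 A549 cells serum-starved 24 h, pretreated with 20 nM compound for 2 h, then stimulated with EGF (10 ng/mL) for 10 min. Levels of EGFR, Akt and ERK read by Western blot.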
# [19] = target: Hepatocyte growth factor receptor (Homo sapiens) (UniProt P08581); test: Inhibition of c-Met phosphorylation at Tyr1230/1234/1235 in HGF-stimulated human A549 cells pretreated at 5 to 100 nM for 2 hrs by Western blot analysis; type: cell-based
# Procedure, shortened: (§4)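 A549 cells pretreated for 2 h with the compound at 5, 20 or 100 nM, then stimulated with HGF (50 ng/mL) for 10 min. c-Met and its downstream signalling proteins read by Western blot (SDS-PAGE, PVDF transfer, ECL detection).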
# [20] = target: Hepatocyte growth factor receptor (Homo sapiens) (UniProt P08581); test: Inhibition of c-Met phosphorylation at Tyr1003 in HGF-stimulated human A549 cells pretreated at 5 to 100 nM for 2 hrs by Western blot analysis; type: cell-based; procedure, shortened: as §4
# [21] = target: Hepatocyte growth factor receptor (Homo sapiens) (UniProt P08581); test: Inhibition of c-Met-mediated STAT3 phosphorylation in HGF-stimulated human A549 cells pretreated at 5 to 100 nM by Western blot analysis; type: cell-based; procedure, shortened: as §4
# [22] = target: Hepatocyte growth factor receptor (Homo sapiens) (UniProt P08581); test: Inhibition of c-Met-mediated MTOR phosphorylation in HGF-stimulated human A549 cells pretreated at 5 to 100 nM by Western blot analysis; type: cell-based; procedure, shortened: as §4
# [23] = target: Hepatocyte growth factor receptor (Homo sapiens) (UniProt P08581); test: Inhibition of c-Met-mediated p70S6K phosphorylation in HGF-stimulated human A549 cells pretreated at 5 to 100 nM by Western blot analysis; type: cell-based; procedure, shortened: as §4
# [24] = tested on: A549; test: Antitumor activity against human A549 cells xenografted in BALB/c mouse assessed as inhibition of tumor growth at 0.5 mg/kg, po once daily for 14 days measured for 27 days relative to control; type: functional; conditions: read-out: GI
# Procedure, shortened: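 Female nu/nu nude mice given 3 × 10^6 A549 cells sc into the right flank, in 200 μL medium. At ~100 mm3, randomized into groups of five. Dosed orally once daily for 14 days in 100 μL ethanol–Tween 80–water (1:1:98), vehicle as control. Tumor volume measured by caliper every 2–3 days; body weight monitored.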
# Sequence of Hepatocyte growth factor receptor (Homo sapiens) (P08581 whole entry): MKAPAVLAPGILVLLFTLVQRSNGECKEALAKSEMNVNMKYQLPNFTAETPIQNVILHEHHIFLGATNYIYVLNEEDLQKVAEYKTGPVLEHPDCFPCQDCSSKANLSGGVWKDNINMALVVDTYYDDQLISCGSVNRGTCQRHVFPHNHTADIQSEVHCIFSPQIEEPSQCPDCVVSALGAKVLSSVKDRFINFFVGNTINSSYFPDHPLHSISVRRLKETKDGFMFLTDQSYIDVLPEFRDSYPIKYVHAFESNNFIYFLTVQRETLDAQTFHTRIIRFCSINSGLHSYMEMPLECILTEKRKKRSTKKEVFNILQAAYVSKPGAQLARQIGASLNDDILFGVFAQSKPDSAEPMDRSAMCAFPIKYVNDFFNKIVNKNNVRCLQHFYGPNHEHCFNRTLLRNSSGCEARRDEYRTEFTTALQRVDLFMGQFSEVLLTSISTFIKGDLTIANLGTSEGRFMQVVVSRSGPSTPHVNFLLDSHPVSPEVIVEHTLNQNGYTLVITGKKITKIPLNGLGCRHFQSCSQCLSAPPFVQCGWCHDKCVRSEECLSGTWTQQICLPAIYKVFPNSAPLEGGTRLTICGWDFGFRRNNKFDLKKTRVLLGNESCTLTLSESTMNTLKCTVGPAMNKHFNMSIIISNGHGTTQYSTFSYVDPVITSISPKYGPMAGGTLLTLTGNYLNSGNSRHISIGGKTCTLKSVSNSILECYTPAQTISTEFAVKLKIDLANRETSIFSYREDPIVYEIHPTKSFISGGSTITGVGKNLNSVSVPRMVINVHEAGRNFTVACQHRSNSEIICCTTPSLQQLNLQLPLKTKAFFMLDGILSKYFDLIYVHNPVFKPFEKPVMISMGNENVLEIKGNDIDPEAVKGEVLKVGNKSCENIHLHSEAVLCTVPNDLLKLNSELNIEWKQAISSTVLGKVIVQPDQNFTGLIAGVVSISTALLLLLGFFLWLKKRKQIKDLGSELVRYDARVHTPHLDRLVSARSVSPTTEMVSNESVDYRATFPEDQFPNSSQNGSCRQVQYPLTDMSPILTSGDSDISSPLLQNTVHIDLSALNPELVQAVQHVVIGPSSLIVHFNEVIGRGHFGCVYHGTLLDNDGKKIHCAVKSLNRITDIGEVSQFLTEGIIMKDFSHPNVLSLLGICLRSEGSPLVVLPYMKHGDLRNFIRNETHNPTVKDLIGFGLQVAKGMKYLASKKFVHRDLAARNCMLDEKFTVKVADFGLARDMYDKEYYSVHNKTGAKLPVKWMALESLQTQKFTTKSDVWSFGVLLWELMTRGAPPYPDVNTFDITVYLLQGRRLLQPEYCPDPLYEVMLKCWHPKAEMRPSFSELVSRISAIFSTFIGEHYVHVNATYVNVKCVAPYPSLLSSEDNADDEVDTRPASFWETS
# Sequence of Glycogen synthase kinase-3 beta (Homo sapiens) (P49841 whole entry, looked up): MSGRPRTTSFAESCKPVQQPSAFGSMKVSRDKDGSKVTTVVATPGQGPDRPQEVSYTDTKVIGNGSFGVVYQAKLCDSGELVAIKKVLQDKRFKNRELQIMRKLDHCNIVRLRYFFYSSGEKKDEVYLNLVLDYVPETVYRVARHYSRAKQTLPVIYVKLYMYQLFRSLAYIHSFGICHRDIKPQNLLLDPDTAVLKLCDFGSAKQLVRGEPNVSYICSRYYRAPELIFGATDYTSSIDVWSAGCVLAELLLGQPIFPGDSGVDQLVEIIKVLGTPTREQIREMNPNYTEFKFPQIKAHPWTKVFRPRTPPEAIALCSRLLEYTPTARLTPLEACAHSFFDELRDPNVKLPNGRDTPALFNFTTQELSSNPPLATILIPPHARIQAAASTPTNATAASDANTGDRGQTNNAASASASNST
# Sequence of Epidermal growth factor receptor (Homo sapiens) (P00533 whole entry): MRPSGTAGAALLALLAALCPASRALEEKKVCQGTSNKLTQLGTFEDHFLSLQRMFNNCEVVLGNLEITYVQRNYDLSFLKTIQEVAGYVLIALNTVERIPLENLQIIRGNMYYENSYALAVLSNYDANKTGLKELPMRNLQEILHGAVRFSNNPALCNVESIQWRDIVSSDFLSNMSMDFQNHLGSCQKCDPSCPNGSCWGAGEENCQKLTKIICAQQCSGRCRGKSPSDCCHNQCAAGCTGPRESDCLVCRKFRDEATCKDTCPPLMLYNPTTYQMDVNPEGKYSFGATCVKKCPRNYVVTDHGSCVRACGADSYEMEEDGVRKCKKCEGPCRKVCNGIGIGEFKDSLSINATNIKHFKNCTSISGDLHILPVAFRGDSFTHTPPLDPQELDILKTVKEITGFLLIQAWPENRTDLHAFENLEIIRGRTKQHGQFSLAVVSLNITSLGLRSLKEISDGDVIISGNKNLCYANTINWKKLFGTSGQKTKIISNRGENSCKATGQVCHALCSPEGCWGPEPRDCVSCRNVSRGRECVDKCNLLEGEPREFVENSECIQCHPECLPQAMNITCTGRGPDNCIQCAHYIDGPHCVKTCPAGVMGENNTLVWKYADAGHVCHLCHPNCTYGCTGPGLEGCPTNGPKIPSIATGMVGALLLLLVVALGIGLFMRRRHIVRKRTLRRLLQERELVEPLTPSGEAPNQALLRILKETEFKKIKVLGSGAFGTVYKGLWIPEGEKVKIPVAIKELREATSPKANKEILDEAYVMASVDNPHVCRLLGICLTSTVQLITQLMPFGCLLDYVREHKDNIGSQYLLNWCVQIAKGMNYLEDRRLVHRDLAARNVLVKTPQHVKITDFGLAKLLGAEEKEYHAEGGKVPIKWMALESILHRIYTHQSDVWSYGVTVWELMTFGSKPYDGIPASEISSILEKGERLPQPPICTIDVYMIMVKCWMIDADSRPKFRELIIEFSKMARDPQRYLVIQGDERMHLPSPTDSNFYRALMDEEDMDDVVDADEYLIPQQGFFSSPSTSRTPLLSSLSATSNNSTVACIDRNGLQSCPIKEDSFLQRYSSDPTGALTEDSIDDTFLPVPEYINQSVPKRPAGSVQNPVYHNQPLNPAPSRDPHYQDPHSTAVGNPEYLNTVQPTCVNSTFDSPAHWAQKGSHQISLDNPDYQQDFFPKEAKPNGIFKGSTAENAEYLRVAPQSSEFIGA
compound,measurement,setting,value
C=C(C)[C@@]12O[C@@]3(/C=C/C=C/CCCCC)O[C@@H]1[C@@H]1[C@@H]4O[C@]4(CO)[C@@H](O)[C@]4(O)C(=O)C(C)=C[C@H]4[C@@]1(O3)[C@H](C)[C@H]2OC(C)=O [YUANHUADINE],pIC50,[1],8.33
same,pIC50,[2],4.93
same,pIC50,[3],5.13
same,growth inhibition (GI),[4],Non-toxic
same,Activity,[5],7.3%
same,Activity,[6],24.5%
same,Activity,[7],65.3%
same,Activity,[8],6.7%
same,Activity,[9],28%
same,Activity,[10],62.2%
same,Activity,[11],22.2%
same,Activity,[12],12.6%
same,Activity,[13],26.3%
same,Activity,[14],Active
same,Activity,[15],Active
same,Activity,[16],Active
same,inhibition,[17],Dose-dependent effect
same,inhibition,[18],Active
same,inhibition,[19],Active
same,inhibition,[20],Active
same,inhibition,[21],Active
same,inhibition,[22],Active
same,inhibition,[23],Active
same,inhibition in vivo at 0.5 mg/kg,[24],50%
